Columns and labels:
MCF7 [1] = test: Antiproliferative activity against human MCF7 cells assessed as inhibition of cell growth at 10 uM incubated for 48 hrs by MTT assay; type: functional
In short: (§1)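 Single-concentration screen: cells (ATCC; 37 °C, 5% CO₂) seeded at 4 × 10⁴ per well, adhered overnight, then treated 48 h at 10 μM. Medium removed, MTT (2.5 mg mL⁻¹) added for 4 h, formazan dissolved in DMSO, absorbance read at 570 nm; percent inhibition versus untreated cells.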

ZR-75-1 [2] = test: Antiproliferative activity against human ZR-75-1 cells assessed as inhibition of cell growth at 10 uM incubated for 48 hrs by MTT assay; type: functional; in short: as §1
MDA-MB-231 [3] = test: Antiproliferative activity against human MDA-MB-231 cells assessed as inhibition of cell growth at 10 uM incubated for 48 hrs by MTT assay; type: functional; in short: as §1
ZR-75-1 [4] = test: Antiproliferative activity against human ZR-75-1 cells assessed as inhibition of cell growth incubated for 48 hrs by MTT assay; type: functional, cell-based; conditions: ZR-75-1, 48 h
MCF7 [5] = test: Antiproliferative activity against human MCF7 cells assessed as inhibition of cell growth incubated for 48 hrs by MTT assay; type: functional, cell-based; conditions: MCF7, 48 h
In short: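 MCF-7 exposed 48 h to 0.625, 1.25, 2.5, 5, 10, 20 and 40 μM. MTT (2.5 mg mL⁻¹) added for 4 h, medium removed, formazan solubilized in DMSO, absorbance at 570 nm; percent growth inhibition calculated and IC50 derived.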

MDA-MB-231 [6] = test: Antiproliferative activity against human MDA-MB-231 cells assessed as inhibition of cell growth incubated for 48 hrs by MTT assay; type: functional, cell-based; conditions: MDA-MB-231, 48 h

COc1ccc(-c2ncn(-c3ccccc3)n2)cc1
inhibition at 10 µM (MCF7 [1]): 0.853%
inhibition at 10 µM (ZR-75-1 [2]): 0%
inhibition at 10 µM (MDA-MB-231 [3]): 0%

COc1ccc(-c2ncn(-c3cc(OC)c(OC)c(OC)c3)n2)cc1OC
inhibition at 10 µM (MCF7 [1]): 28.9%
inhibition at 10 µM (MDA-MB-231 [3]): 23.5%

COc1ccc(-n2cnc(-c3ccc(Cl)cc3)n2)cc1OC
inhibition at 10 µM (MCF7 [1]): 9.2%
inhibition at 10 µM (ZR-75-1 [2]): 0%
inhibition at 10 µM (MDA-MB-231 [3]): 0%

c1cc2c(cc1-c1ncn(-c3ccc4c(c3)OCO4)n1)OCO2
inhibition at 10 µM (MCF7 [1]): 8.99%
inhibition at 10 µM (MDA-MB-231 [3]): 17.1%

COc1cc(-n2cnc(-c3ccc4c(c3)OCO4)n2)cc(OC)c1OC
inhibition at 10 µM (MCF7 [1]): 21.2%
inhibition at 10 µM (MDA-MB-231 [3]): 17.9%

COc1ccc(-n2cnc(-c3ccc(F)c(F)c3)n2)cc1OC
inhibition at 10 µM (MCF7 [1]): 16.1%
inhibition at 10 µM (MDA-MB-231 [3]): 7.98%

COc1ccc(-c2ncn(-c3cc(OC)c(OC)c(OC)c3)n2)cn1
inhibition at 10 µM (MCF7 [1]): 35.9%
inhibition at 10 µM (ZR-75-1 [2]): 4.95%
inhibition at 10 µM (MDA-MB-231 [3]): 5.25%

COc1ccc(-n2cnc(-c3cccc(C(F)(F)F)c3)n2)cc1OC
inhibition at 10 µM (MCF7 [1]): 18.4%
inhibition at 10 µM (MDA-MB-231 [3]): 12.8%

COc1ccc(-n2cnc(-c3ccc(F)cc3)n2)cc1OC
inhibition at 10 µM (MCF7 [1]): 17.6%
inhibition at 10 µM (MDA-MB-231 [3]): 16.8%

COc1cc(-n2cnc(-c3cccc(N)c3)n2)cc(OC)c1OC
IC50 (ZR-75-1 [4]): 71 µM
IC50 (MCF7 [5]): 5.7 µM
inhibition at 10 µM (MCF7 [1]): 57.6%
inhibition at 10 µM (ZR-75-1 [2]): 12.1%
inhibition at 10 µM (MDA-MB-231 [3]): 22.7%
IC50 (MDA-MB-231 [6]): 21 µM

COc1cc(-n2cnc(-c3cc(Cl)cc(Cl)c3)n2)cc(OC)c1OC
inhibition at 10 µM (MCF7 [1]): 0%
inhibition at 10 µM (MDA-MB-231 [3]): 17.4%

COc1cc(-n2cnc(-c3cccc4ccccc34)n2)cc(OC)c1OC
inhibition at 10 µM (MCF7 [1]): 13.4%
inhibition at 10 µM (MDA-MB-231 [3]): 22.6%

From ChEMBL document CHEMBL6083223, “Development of di-arylated 1,2,4-triazole-based derivatives as therapeutic agents against breast cancer: synthesis and biological evaluation” (RSC Med Chem, 2024)
